The values below come from ChEMBL document CHEMBL5543089, “Discovery of a novel, highly potent EZH2 PROTAC degrader for targeting non-canonical oncogenic functions of EZH2” (Eur J Med Chem, 2024).

Some results are limits rather than exact numbers.

Assay [1] addresses Histone-lysine N-methyltransferase NSD3 (Homo sapiens) (UniProt Q9BZ95). Kind of assay: Inhibition of human NSD3 assessed as methyltransferase activity using Nucleosomes as substrate at 10 uM by radioisotope based MT HotSpot assay relative to control. Put shortly:
(§1)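 Radioisotope-based methyltransferase assay (MT HotSpot) run by a contract lab. Compound was tested at 10 μM against a panel of 20 methyltransferases, in duplicate. Values are means ± SD of two replicates.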

In assay [2] the target is Protein arginine N-methyltransferase 6 (Homo sapiens) (UniProt Q96LA8). Kind of assay: Inhibition of human PRMT6 assessed as methyltransferase activity using GST-GAR as substrate at 10 uM by radioisotope based MT HotSpot assay relative to control. Put shortly:
as §1

For assay [3], the target named is Histone-lysine N-methyltransferase SETD2 (Homo sapiens) (UniProt Q9BYW2). The assay is described as follows: Inhibition of human SETD2 assessed as methyltransferase activity using Oligo Nucleosomes as substrate at 10 uM by radioisotope based MT HotSpot assay relative to control. Put shortly: as §1
Assay [4] addresses von Hippel-Lindau disease tumor suppressor/Histone-lysine N-methyltransferase EZH2 (Homo sapiens, UniProt Q15910+P40337). The assay is described as follows: PROTAC activity at VHL/EZH2 degradation in human MV4-11 cells assessed as protein degradation at 0.03 to 0.3 microM measured after 24 hrs by Western blot analysis. It is filed as cell-based. Particulars: dose 0.03-0.3 µM. Put shortly:
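Cells were seeded at 0.5–2 million per well and treated for 24 h, or for the stated times at 300 nM in the time course. Lysis was in RIPA with protease inhibitors; ~10 μg protein was run on SDS-PAGE and blotted to PVDF. Detection used fluorescent immunoblotting for EZH2, EED and SUZ12, with β-actin as loading control. Blots are representative of two biological experiments.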
Background: A western blot detects proteins with antibodies after separation by electrophoresis.

A word on the inhibition: it is the drop in the measured response relative to a control, in per cent.

Chain of Histone-lysine N-methyltransferase NSD3 (Homo sapiens) (Q9BZ95 whole entry): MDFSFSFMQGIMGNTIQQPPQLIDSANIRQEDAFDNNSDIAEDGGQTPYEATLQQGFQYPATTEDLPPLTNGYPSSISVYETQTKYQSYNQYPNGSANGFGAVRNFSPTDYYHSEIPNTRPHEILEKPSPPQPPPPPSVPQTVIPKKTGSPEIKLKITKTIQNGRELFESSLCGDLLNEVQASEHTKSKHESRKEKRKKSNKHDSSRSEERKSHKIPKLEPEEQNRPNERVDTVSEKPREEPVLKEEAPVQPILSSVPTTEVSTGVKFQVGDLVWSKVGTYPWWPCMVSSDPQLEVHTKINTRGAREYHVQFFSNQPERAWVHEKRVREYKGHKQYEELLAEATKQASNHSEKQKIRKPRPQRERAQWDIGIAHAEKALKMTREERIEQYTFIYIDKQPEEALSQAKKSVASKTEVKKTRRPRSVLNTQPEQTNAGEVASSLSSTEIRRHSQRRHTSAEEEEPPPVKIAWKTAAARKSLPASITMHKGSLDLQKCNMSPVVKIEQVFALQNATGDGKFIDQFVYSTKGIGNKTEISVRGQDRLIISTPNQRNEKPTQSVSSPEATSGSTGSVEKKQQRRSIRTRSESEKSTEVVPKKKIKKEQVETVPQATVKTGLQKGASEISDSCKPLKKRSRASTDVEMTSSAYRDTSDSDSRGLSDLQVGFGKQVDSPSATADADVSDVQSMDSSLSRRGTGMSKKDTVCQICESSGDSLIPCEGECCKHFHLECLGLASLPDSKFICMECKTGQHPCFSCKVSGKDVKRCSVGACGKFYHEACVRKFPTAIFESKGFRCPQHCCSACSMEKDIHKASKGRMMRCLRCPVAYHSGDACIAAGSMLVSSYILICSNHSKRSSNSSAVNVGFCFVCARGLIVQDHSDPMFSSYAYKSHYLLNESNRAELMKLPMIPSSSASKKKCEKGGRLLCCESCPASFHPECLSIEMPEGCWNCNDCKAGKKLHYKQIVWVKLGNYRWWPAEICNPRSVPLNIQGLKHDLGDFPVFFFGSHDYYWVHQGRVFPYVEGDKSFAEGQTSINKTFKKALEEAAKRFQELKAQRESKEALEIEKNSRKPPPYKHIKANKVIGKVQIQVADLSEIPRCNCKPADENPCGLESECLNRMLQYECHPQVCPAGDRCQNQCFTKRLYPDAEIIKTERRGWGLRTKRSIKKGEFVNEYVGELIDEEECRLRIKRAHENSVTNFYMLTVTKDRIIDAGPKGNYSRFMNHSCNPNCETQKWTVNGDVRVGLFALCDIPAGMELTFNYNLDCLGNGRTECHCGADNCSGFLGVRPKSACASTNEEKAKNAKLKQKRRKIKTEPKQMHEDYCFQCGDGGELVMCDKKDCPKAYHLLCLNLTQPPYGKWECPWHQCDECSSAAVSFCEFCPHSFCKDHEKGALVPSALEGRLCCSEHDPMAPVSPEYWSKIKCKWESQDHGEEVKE
Chain of Protein arginine N-methyltransferase 6 (Homo sapiens) (Q96LA8 whole entry, looked up): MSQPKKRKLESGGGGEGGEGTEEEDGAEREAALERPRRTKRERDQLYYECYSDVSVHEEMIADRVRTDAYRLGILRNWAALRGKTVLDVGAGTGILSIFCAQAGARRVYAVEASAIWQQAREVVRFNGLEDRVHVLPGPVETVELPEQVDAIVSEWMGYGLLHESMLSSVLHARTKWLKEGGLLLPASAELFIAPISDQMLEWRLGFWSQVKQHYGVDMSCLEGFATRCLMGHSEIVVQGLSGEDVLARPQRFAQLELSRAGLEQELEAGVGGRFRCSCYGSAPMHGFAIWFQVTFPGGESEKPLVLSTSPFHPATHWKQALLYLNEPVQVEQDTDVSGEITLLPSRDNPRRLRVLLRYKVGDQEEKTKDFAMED
Chain of von Hippel-Lindau disease tumor suppressor/Histone-lysine N-methyltransferase EZH2 (P40337 whole entry, looked up): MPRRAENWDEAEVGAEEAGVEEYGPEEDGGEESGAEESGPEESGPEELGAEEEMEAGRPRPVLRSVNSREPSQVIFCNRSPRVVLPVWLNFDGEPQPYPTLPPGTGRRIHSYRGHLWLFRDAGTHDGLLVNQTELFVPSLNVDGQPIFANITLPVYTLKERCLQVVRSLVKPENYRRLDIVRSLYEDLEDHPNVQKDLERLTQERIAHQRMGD
Chain of von Hippel-Lindau disease tumor suppressor/Histone-lysine N-methyltransferase EZH2 (Q15910 whole entry, looked up): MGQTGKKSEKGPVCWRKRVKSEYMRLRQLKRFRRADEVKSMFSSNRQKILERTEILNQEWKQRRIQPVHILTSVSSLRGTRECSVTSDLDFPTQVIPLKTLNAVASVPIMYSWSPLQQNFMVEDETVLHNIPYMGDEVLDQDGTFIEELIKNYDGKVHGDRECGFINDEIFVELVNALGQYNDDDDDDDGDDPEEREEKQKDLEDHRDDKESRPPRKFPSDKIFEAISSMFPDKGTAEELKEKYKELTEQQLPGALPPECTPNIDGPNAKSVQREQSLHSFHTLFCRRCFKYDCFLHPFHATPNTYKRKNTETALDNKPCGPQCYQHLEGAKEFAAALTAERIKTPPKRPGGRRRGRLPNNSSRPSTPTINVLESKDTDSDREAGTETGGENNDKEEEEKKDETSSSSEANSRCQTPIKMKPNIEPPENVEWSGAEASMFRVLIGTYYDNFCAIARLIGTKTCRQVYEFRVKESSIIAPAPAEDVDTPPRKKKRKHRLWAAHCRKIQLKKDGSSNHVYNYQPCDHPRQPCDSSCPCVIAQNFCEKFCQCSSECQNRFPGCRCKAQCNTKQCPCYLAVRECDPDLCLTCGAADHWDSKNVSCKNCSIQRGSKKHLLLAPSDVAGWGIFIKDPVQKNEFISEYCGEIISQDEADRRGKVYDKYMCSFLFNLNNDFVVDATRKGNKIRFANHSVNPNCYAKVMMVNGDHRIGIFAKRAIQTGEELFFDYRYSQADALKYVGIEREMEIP

Consider `CCN(c1cc(-c2ccc(CN3CCN(CCC(=O)NCCCCCCCCCCC(=O)N[C@H](C(=O)N4C[C@H](O)C[C@H]4C(=O)NCc4ccc(-c5scnc5C)cc4)C(C)(C)C)CC3)cc2)cc(C(=O)NCc2c(C)cc(C)[nH]c2=O)c1C)C1CCOCC1`, for which the inhibition in assay [1], in assay [2] and in assay [3] was < 50% each time. In assay [4], the Activity is 100%.
